Assay results published in ChEMBL document CHEMBL1140719, “A Drosophila model to identify polyamine-drug conjugates that target the polyamine transporter in an intact epithelium” (J Med Chem, 2008).

Key:
[1] = Inhibition of disc eversion in Drosophila melanogaster imaginal disc cells at 18 uM; assay type: functional
Outline: (§1)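 Larvae are Oregon-R, from eggs laid for 24 h at 25 °C on cornmeal medium with bromophenol blue. About 30 leg imaginal discs per culture are cultured 15 h at 25 °C in 1 mL minimal Robb's medium (pH 7.2) with 1 µg/mL 20-hydroxyecdysone and 18 µM compound. Spermidine at 100 µM is added as competitor where stated.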

[2] = tested on: polyamine transporter; test: Ratio of IC50 for polyamine transporter deficient […] cells to IC50 for CHO cells; assay type: cell-based, Cricetulus griseus; details: chinese hamster, polyamine transporter deficient […] cells and CHO cells; read-out: Ratio IC50
Outline: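 The ratio is the IC50 in the polyamine-transport-deficient CHO-MG line (MGBG-resistant after ethylmethanesulfonate mutagenesis) divided by the IC50 in parental CHO cells.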

[3] = Cytotoxicity against polyamine transporter deficient […] cells; assay type: ADME, cell-based; details: Cricetulus griseus
[4] = Inhibition of disc eversion in Drosophila melanogaster imaginal disc cells at 18 uM in presence of spermidine; assay type: functional; outline: as §1
[5] = Inhibition of PAT assessed as cytotoxicity against CHO cells; assay type: cell-based; details: Cricetulus griseus
[6] = Cytotoxicity against Drosophila melanogaster imaginal disc cells by Trypan blue exclusion test; assay type: cell-based
Outline: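 Oregon-R Drosophila melanogaster leg imaginal discs are dissected in Ringer's with 0.1% BSA and cultured 15 h at 25 °C in minimal Robb's medium (pH 7.2). The medium holds 18 µM conjugate and 1 µg/mL 20-hydroxyecdysone. Viability of noneverted disc cells is then judged by Trypan blue exclusion, with everted control discs for comparison.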

[7] = tested on: L1210; test: Cytotoxicity against mouse L1210 cells; assay type: functional, cell-based

Structure (SMILES) | inhibition at 18 µM [1] [%] | selectivity ratio [2] | IC50 [3] [µM] | inhibition at 18 µM [4] [%] | IC50 [5] [µM] | Activity [6] | IC50 [7] [µM]
NCCCCNCCCN [SPERMIDINE] | 4.8 | – | – | – | – | – | –
CCN(CCCCNCCCCN)Cc1c2ccccc2cc2ccccc12 | 5.5 | 1 | 21.9 | – | – | – | –
NCCCCNCc1c2ccccc2cc2ccccc12 | 78.4 | 1 | 7.6 | 100 | 7.7 | – | –
NCCCNCCCCNCc1c2ccccc2cc2ccccc12 | 73.9 | 24 | 9.5 | 23.8 | 0.4 | Toxic | 0.4
NCCCCNCCCCNCc1c2ccccc2cc2ccccc12 | 97.6 | 148 | 66.7 | 8.7 | 0.45 | Toxic | –
NCCCNCc1c2ccccc2cc2ccccc12 | 95.2 | 1 | 2.4 | 100 | 2.3 | – | 2.2
CCN(CCCNCCCN)Cc1c2ccccc2cc2ccccc12 | 88.5 | 0.8 | 4 | 100 | 5.3 | – | 2.2
NCCCNCCCNCc1c2ccccc2cc2ccccc12 | 85.4 | 1.8 | 3.4 | 100 | 1.9 | – | –
NCCCCNCCCNCc1c2ccccc2cc2ccccc12 | 7.8 | 3.5 | 8.8 | 9.9 | 2.5 | – | 0.7
CCN(CCCN)Cc1c2ccccc2cc2ccccc12 | 75.7 | 0.9 | 6.6 | 90 | 7.7 | – | 5.1
